Compounds with a hit are over-represented: about 5.9% of the library has one in this group of screens.
IDH1 mut inh – inhibitors of IDH1 R132H reductase, primary screen, biochemical, plate reader, single point; Isocitrate dehydrogenase [NADP] cytoplasmic (Homo sapiens), O75874; inhibition, % at 10 µM; hit rate 0.18% among 70,000; diaphorase/resazurin fluorescence, 60 min; in the data active means inhibition above about 34%; inconclusive means no clear call, values can overlap the other calls; inactive means below about 11%
Pf Dd2 growth – P. falciparum Dd2 growth inhibitors, primary screen, SYBR Green fluorescence, single dose replicates; 72 h; stronger effect = lower value; activity change, % at 10 µM; hit rate 2.3% among 94,000; in the data active means activity change below about -80%; inconclusive means no clear call, values can overlap the other calls
GASC1 inh – inhibitors of GASC-1 (KDM4C) histone demethylase, primary screen, biochemical, single concentration HTS; inhibition, % at 12.5 µM; AID 720574, 2013; GST-KDM4C 2-372, H3K9me3 peptide, LANCE TR-FRET; Lysine-specific demethylase 4C (Homo sapiens), Q9H3R0; hit rate 0.15% among 96,000;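 active means mean replicate inhibition above about 25%, with at least 55% of replicates also reaching it, limit read from the data, passing the limit was not always enough; inconclusive means only one of those two conditions met; inactive means neither condition met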
Target sequence (Q9H3R0 2-372 limits assumed): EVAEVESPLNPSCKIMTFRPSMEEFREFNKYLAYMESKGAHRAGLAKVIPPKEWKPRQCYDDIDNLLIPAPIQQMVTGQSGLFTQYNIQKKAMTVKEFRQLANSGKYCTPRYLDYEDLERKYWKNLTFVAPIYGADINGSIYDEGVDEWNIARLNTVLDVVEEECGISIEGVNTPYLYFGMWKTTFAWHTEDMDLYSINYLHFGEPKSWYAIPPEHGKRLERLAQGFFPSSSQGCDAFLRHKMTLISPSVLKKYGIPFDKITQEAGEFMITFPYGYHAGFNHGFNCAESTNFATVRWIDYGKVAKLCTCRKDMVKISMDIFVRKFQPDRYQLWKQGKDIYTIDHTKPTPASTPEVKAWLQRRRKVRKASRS
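reagent = H3K9me3 peptide substrate, Fe(II), 2-oxoglutarate | system = GST-tagged GASC-1 (JMJD2C) catalytic fragment, aa 2-372 | amount = enzyme final amount 10 nM | read-out = Fall in 671/618 emission ratio as inhibition | medium = HEPES buffer, pH 7.5, plus ascorbate | schedule = 30 min reaction, 60 min detection, RT | measured by = LANCE TR-FRET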
T cruzi growth-1 – T. cruzi intracellular proliferation inhibitors, primary screen, cell-based, beta-gal Tulahuen parasites, NIH3T3 host, luminescence | T. cruzi beta-gal in NIH3T3, GalScreen luminescence, 90 h | hit rate 5.9% among 77,000 | inhibition, % at 8.34 µM;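 active means mean inhibition above about 93%, with at least 55% of replicates each passing it, limit read from the data, passing the limit was not always enough; inconclusive means only one of those two conditions holds; inactive means neither condition holds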
T cruzi growth-2 – T. cruzi intracellular proliferation inhibitors, confirmation, cell-based, NIH3T3 host, beta-gal parasite, luminescence, cherry-pick; hit rate 72% among 5,600; shares compounds with T cruzi growth-1; T. cruzi beta-gal in NIH3T3, GalScreen luminescence, 90 h; AID 651739, 2012; inhibition, % at 8.35 µM;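 active means mean replicate inhibition above about 95% and at least 55% of replicates individually reaching it, limit read from the data; inconclusive means only one of the two criteria is met; inactive means neither criterion is met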
T cruzi growth-3 – inhibitors of intracellular T. cruzi replication, confirmation, NIH3T3 host cells, beta-gal parasites, cherry-pick, set 2 | shares compounds with T cruzi growth-1 | T. cruzi beta-gal in NIH3T3, GalScreen luminescence, 90 h | inhibition, % at 2.09 µM | hit rate 21% among 5,600;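 active means mean inhibition above about 95%, with at least 55% of replicates also reaching it, limit read from the data; inconclusive means meets just one of the two conditions; inactive means meets neither condition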
3T3 cytotox – cytotoxicity in mouse NIH/3T3 fibroblasts, confirmation, cytotoxicity control for T. cruzi proliferation inhibitor project, cell-based, cherry-pick, single point | hit rate 14% among 5,600 | cytotoxicity (signal decrease), % at 8.35 µM | NIH/3T3 viability, CellTiter-Glo ATP luminescence, 90 h | shares compounds with T cruzi growth-1;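 active means mean signal decrease across replicates above about 35% based on untreated-well scatter, with enough replicates individually passing, limit read from the data; inconclusive means no rule stated though some were filed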
NIH3T3 tox 2 – NIH/3T3 fibroblast cytotoxicity, confirmation, cytotoxicity control, cell-based, cherry-pick, single point, set 2; NIH/3T3 viability, CellTiter-Glo ATP luminescence, 90 h; shares compounds with T cruzi growth-1; AID 651744, 2012; inhibition, % at 24.9 µM; hit rate 56% among 5,600;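 active means mean loss of cell viability signal at or above a set limit, and enough replicates individually reaching it; inconclusive means meets only the mean limit or only the replicate share; inactive means meets neither condition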
Hits are given with their value; i = inactive; ? = inconclusive; nt = no result given; + = active, no number.

SMILES | IDH1 mut inh | Pf Dd2 growth | GASC1 inh | T cruzi growth-1 | T cruzi growth-2 | T cruzi growth-3 | 3T3 cytotox | NIH3T3 tox 2
CC(C)C#Cc1ccc2c(c1)O[C@H](CN(C)C(=O)C1CCCCC1)[C@@H](C)CN([C@@H](C)CO)S2(=O)=O | nt | i | i | ? | 95 | i | i | 106
CCn1c(SCC(=O)Nc2cc(C)c(Cl)cc2OC)nnc1-c1cccs1 | i | nt | nt | nt | nt | nt | nt | nt
COc1ccc(NC(=O)Nc2ccc3c(c2)C(=O)N([C@H](C)CO)C[C@H](C)[C@H](CN(C)S(=O)(=O)c2ccc(F)cc2)OCCCC[C@H](C)O3)cc1 | nt | i | i | ? | 103 | i | i | i
CC(=O)C1C(=O)[C@@H]2[C@H]3c4c[nH]c5cccc(c45)C[C@H]3C(C)(C)N2C1=O (stereo not given in full) | i | nt | nt | nt | nt | nt | nt | nt
Cc1ccc(S(=O)(=O)Nc2ccc3c(c2)C(=O)N([C@@H](C)CO)C[C@H](C)[C@@H](CN(C)Cc2ccc4c(c2)OCO4)OCCCC[C@H](C)O3)cc1 | i | i | i | 105 | 102 | i | i | 80
C[C@@H]1CCCCO[C@H](CN(C)C(=O)Nc2ccc(C(F)(F)F)cc2)[C@H](C)CN([C@@H](C)CO)C(=O)c2cc(NC(=O)Nc3cccc4ccccc34)ccc2O1 | nt | i | i | i | nt | nt | nt | nt
COc1ccccc1NC(=O)c1ccc(CSc2nnnn2-c2ccccc2)cc1 | i | nt | nt | nt | nt | nt | nt | nt
Cc1cccc(S(=O)(=O)N2C[C@H](O)COC[C@H]3O[C@H](CC(=O)Nc4ccc(-c5ccccc5)cc4)CC[C@@H]32)c1 | nt | i | i | ? | 104 | i | i | 99
O=C(CN1CCOCC1)N1CCCCN2[C@@H](CO)[C@@H](c3ccc(C#Cc4ccccc4)cc3)[C@@H]2C1 | nt | i | i | 98.2 | i | i | i | 102.8
COc1ccc(NC(=O)N2CCCCN3[C@H](C2)[C@H](c2ccc(C4=CCCCC4)cc2)[C@@H]3CO)cc1 | nt | i | i | 110 | 114 | i | i | 94
CCCN(C)C[C@@H]1OCCCC[C@H](C)Oc2ccc(NC(=O)CCCN(C)C)cc2C(=O)N([C@@H](C)CO)C[C@@H]1C | i | i | i | ? | i | i | i | i
CC(=O)c1cccc(NC(=O)Cn2nc(C)c([N+](=O)[O-])c2C)c1 | i | nt | nt | nt | nt | nt | nt | nt
CC(C)(C)Nc1nc(SCC(N)=O)nc(N2CCOCC2)n1 | i | nt | nt | nt | nt | nt | nt | nt
CN(C)C(=O)c1cccc(-c2ccc([C@@H]3[C@H](C#N)N(C(=O)C4CCC4)[C@H]3CO)cc2)c1 | nt | i | i | 100 | i | i | i | i
Cc1c(NC(=O)CN(c2cccc(Cl)c2Cl)S(C)(=O)=O)cccc1[N+](=O)[O-] | i | nt | nt | nt | nt | nt | nt | nt
C[C@@H]1CCCCO[C@@H](CN(C)CC2CCCCC2)[C@H](C)CN([C@H](C)CO)C(=O)c2cc(NC(=O)NC3CCCCC3)ccc2O1 | i | i | i | 106 | 104 | i | i | 107
N#C[C@H]1[C@H](c2ccc(C#CC3CC3)cc2)[C@@H](CO)N1C(=O)c1cccc(F)c1 | nt | i | i | ? | 97 | 101 | i | i
COc1ccccc1C#Cc1ccc([C@@H]2[C@@H](C#N)N(C(=O)C3CCC3)[C@H]2CO)cc1 | nt | i | i | 97 | 104 | 111 | i | i
O=C([C@H]1[C@H](CO)[C@H]2Cn3c(ccc(-c4cccc(F)c4)c3=O)[C@H]2N1Cc1cocn1)N1CCCCC1 | nt | i | i | ? | i | i | i | 24
COc1cccc(C(=O)Nc2ccc3c(c2)C(=O)N(C)[C@H]2CC[C@@H](CC(=O)NCc4ccc(F)cc4)O[C@H]2CO3)c1 | nt | i | i | 97 | 105 | i | 51 | 50
Cc1noc(C)c1S(=O)(=O)N(C)C[C@@H]1OCCCC[C@H](C)Oc2ccc(NS(=O)(=O)c3ccc(Cl)cc3)cc2C(=O)N([C@H](C)CO)C[C@@H]1C | i | i | i | 98.2 | 106.3 | i | i | i
COc1cccc(NC(=O)N(C)C[C@@H]2Oc3cc(C#Cc4ccc(F)cc4)ccc3S(=O)(=O)N([C@@H](C)CO)C[C@H]2C)c1 | i | i | i | 105 | 109 | 105 | 48 | 30
Cc1ccc(S(=O)(=O)N(C)C[C@@H]2OCCCC[C@@H](C)Oc3ccc(NC(=O)Nc4ccc(F)cc4)cc3C(=O)N([C@@H](C)CO)C[C@H]2C)cc1 | i | i | i | nt | nt | nt | nt | nt
C[C@H]1CN([C@@H](C)CO)C(=O)c2cc(NS(=O)(=O)c3ccc(Cl)cc3)ccc2O[C@@H]1CN(C)Cc1ccc(-c2ccccc2)cc1 | i | i | i | 111.3 | 102.8 | i | i | 103.9
CC(NS(=O)(=O)c1ccc(F)cc1)C(=O)Nc1ccc(F)c(Cl)c1 (stereo not given) | i | nt | nt | nt | nt | nt | nt | nt
SMILES | IDH1 mut inh | Pf Dd2 growth | GASC1 inh | T cruzi growth-1 | T cruzi growth-2 | T cruzi growth-3 | 3T3 cytotox | NIH3T3 tox 2
CCN1[C@@H]2c3ccc(-c4ccccc4)c(=O)n3C[C@H]1[C@H](CO)[C@H]2C(=O)Nc1ccccc1 | nt | i | i | 98.6 | i | i | i | i
CCOC(=O)c1c(NC(=O)CSc2nnc(C)s2)sc(C)c1C | i | nt | nt | nt | nt | nt | nt | nt
C[C@@H]1CN([C@H](C)CO)C(=O)c2cc(N(C)C)ccc2O[C@@H](C)CCCCO[C@@H]1CN(C)Cc1ccc2c(c1)OCO2 | nt | i | i | 102 | i | i | i | i
CN(C)C(=O)c1ccc(-c2ccc([C@H]3[C@@H](CO)N4CCCCN(S(C)(=O)=O)C[C@@H]34)cc2)cc1 | nt | i | i | 98 | i | i | i | i
Cc1ccc(S(=O)(=O)Nc2ccc3c(c2)C(=O)N([C@@H](C)CO)C[C@@H](C)[C@@H](CN(C)Cc2ccc4c(c2)OCO4)OCCCC[C@H](C)O3)cc1 | nt | i | i | ? | i | ? | 61 | 104
CS(=O)(=O)N1[C@@H](C#N)[C@H](c2ccc(C#CC3CCCC3)cc2)[C@@H]1CO | nt | i | i | ? | i | i | i | i
O=C(CN1CCOCC1)N1CCCCN2[C@@H](CO)[C@@H](c3ccc(/C=C/c4ccccc4)cc3)[C@@H]2C1 | nt | i | i | 105.0 | 105.5 | i | i | 105.3
N#Cc1ccc(NC(=O)C2CCCCC2C(=O)O)cc1 (stereo not given) | i | nt | nt | nt | nt | nt | nt | nt
Cc1cccc(-c2ccc([C@H]3[C@@H](CO)N4CCCCN(Cc5cccnc5)C[C@H]34)cc2)c1 | nt | i | i | 99.4 | 96.6 | i | 45.2 | 105.2
O=C(Nc1cc(F)ccc1F)N1CCCCN2[C@@H](CO)[C@H](c3ccc(-c4ccncc4)cc3)[C@@H]2C1 | nt | i | i | i | nt | nt | nt | nt
